From ChEMBL document CHEMBL1138606, “The discovery of tropane derivatives as nociceptin receptor ligands for the management of cough and anxiety” (Bioorg Med Chem Lett, 2009) come the findings set out here.

Activity calls are given as the source filed them. No cut-off for these calls is given here.

Data set [1] addresses T1, Mu-type opioid receptor (Homo sapiens, UniProt P35372). Nature of the data set: Displacement of [3H]diprenorphine from human mu opioid receptor expressed in CHO cells. It counts as cell-based. A general note: Loss of bound radioactivity is the signal in a displacement assay; it reports binding, not function.
The target in data set [2] is T2, Nociceptin receptor (Homo sapiens, UniProt P41146). Nature of the data set: Displacement of [125I][Tyr14]nociceptin from human cloned NOP receptor expressed in CHO cells. It counts as cell-based.
In data set [3] the target is T3, Nuclear receptor subfamily 1 group I member 2 (Homo sapiens, UniProt O75469).
T3 sequence (O75469 whole entry): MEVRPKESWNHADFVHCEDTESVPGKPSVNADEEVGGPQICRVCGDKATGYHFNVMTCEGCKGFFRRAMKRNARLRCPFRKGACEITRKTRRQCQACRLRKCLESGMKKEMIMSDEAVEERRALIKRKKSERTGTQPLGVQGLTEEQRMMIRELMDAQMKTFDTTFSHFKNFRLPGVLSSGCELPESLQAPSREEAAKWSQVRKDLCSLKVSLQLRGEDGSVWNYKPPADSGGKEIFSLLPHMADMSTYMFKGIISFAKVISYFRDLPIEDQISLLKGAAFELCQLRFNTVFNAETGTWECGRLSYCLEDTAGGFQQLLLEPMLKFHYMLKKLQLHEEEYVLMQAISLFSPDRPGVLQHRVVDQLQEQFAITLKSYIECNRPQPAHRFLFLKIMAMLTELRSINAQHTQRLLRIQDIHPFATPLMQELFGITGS
Nature of the data set: Activity at human PXR assessed as induction of CYP3A4 activity in human hepatocytes at 1 uM relative to rifampicin. It counts as cell-based, Hepatocyte.

Data set [4] has as its target T2, Nociceptin receptor. Nature of the data set: Agonist activity at human NOP assessed as stimulation of GDP-induced [35S]GTPgammaS binding at 10 uM. The class given is functional. The method in brief:
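Functional agonism measured as enhancement of [35S]GTPγS binding in the presence of GDP, using membranes from cells transfected with the receptor. […] Values are means of 2–3 experiments.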
In general terms: GTPγS resists hydrolysis and so accumulates on activated G proteins.

For data set [5], the target named is T1, Mu-type opioid receptor. The experiment in a line: Binding affinity to human mu opioid assessed as stimulation of GDP-induced [35S]GTPgammaS binding at 10 uM. The class given is functional. The gist of the method: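 Agonist function read as enhancement of [35S]GTPγS binding to receptor-expressing membranes in the presence of GDP. Percent stimulation is given at 10 µM test compound. Values are means of at least 2–3 experiments.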

Data set [6] deals with T2, Nociceptin receptor. The experiment in a line: Agonist activity at human NOP assessed as stimulation of GDP-induced [35S]GTPgammaS binding. The class given is functional. The gist of the method:
(§1)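 Functional agonism measured as enhancement of [35S]GTPγS binding in the presence of GDP, using membranes from cells transfected with the receptor. Values are means of 2–3 experiments.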

Data set [7] deals with T1, Mu-type opioid receptor. The experiment in a line: Agonist activity at human mu opioid assessed as stimulation of GDP-induced [35S]GTPgammaS binding. The class given is functional. The gist of the method: as §1
Data set [8] concerns Cavia porcellus. The experiment in a line: Antitussive activity against capsaicin-induced cough in po dosed Hartley guinea pig model after 2 hrs. The class given is functional.

T1 sequence (P35372 whole entry): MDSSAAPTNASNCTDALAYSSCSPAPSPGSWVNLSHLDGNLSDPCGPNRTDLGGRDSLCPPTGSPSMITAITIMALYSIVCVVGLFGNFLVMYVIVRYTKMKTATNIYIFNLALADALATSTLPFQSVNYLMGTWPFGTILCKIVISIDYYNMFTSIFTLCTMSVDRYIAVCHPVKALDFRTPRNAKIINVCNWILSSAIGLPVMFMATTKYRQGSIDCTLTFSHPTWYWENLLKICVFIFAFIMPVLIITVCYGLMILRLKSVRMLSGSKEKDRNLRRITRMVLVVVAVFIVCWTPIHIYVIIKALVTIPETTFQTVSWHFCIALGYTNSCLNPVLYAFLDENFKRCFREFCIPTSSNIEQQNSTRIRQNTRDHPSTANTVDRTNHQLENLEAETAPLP
T2 sequence (P41146 whole entry): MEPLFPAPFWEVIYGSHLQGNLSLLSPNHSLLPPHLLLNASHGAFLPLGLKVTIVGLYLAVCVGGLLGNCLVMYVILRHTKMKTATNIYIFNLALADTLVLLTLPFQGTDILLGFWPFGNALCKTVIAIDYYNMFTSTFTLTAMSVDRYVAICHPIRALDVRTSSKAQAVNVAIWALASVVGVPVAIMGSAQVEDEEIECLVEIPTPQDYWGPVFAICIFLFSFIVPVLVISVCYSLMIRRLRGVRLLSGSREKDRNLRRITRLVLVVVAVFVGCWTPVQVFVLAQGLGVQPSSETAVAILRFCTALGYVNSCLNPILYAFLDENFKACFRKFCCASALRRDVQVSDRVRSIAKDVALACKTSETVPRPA

Take `CCNC(=O)C1(c2ccccc2)CC2CCC(C1)N2C(c1ccccc1Cl)c1ccccc1Cl` (configuration not stated): the Ki in data set [1] came to 215 nM; in data set [2], 7 nM. The Ratio in data set [3] was 1.49.

On to `OC1(c2ccccc2)CC2CCCC(C1)N2C(c1ccccc1)c1ccccc1` (configuration not stated), for which the values for the Ki in data set [1] and in data set [2] were 514 nM and 7.5 nM, respectively. In addition, the Activity in data set [4] stood at 101%.

For the compound `CNC(=O)C1(c2ccccc2)CC2CCC(C1)N2C(c1ccccc1Cl)c1ccccc1Cl` (configuration not stated), the Ki in data set [1] came to 50 nM; in data set [2] it was 4.9 nM. For the same compound, the Ratio in data set [3] is given as 1.29.

Consider `Clc1ccccc1C(c1ccccc1Cl)N1C2CCC1CC(c1ccccc1)(c1nc[nH]n1)C2` (configuration not stated), for which the results for the Ki in data set [1] and in data set [2] were 100 nM and 5.3 nM, respectively.

For `COc1ccc(CC2(O)CC3CCC(C2)N3C(c2ccccc2Cl)c2ccc(C)cc2Cl)nc1` (configuration not stated), the Activity in data set [5] stood at 31%. The EC50 in data set [6] came to 90 nM. The Ki in data set [1] amounted to 384 nM; in data set [2], 13 nM.

Consider `CC(C)NC(=O)C1(c2ccccc2)CC2CCC(C1)N2C(c1ccccc1Cl)c1ccccc1Cl` (configuration not stated), for which the values for the Ki in data set [1] and in data set [2] were 333 nM and 10 nM, respectively. Besides, the Ratio in data set [3] is 2.21.

Turning to `OC1(c2cccnc2)C2CCC1CN(C(c1ccccc1Cl)c1ccccc1Cl)C2` (configuration not stated), the figures for the inhibition constant (Ki) in data set [1] and in data set [2] were 7260 nM and 908 nM, respectively.

As to `O/N=C/C1(c2ccccc2)CC2CCC(C1)N2C(c1ccccc1Cl)c1ccccc1Cl` (configuration not stated), in data set [5], the Activity was 29%. In data set [6], the EC50 stood at 107 nM. For the same compound, the Ki is 601 nM in data set [1] and 20 nM in data set [2].

On to `Cc1ccnc(C2(O)C3CCC2CN(C(c2ccccc2Cl)c2ccccc2Cl)C3)c1` (configuration not stated), for which the Ki came out at 3590 nM in data set [1] and 385 nM in data set [2].

In turn, `OC1(c2cccnn2)CC2CCC(C1)N2C(c1ccccc1Cl)c1ccccc1Cl` (stereo in doubt; 12c) gave a Ki in data set [2] of 3760 nM. This lies in the single-digit micromolar range.

As for `NC(=O)C1(c2ccc(OC(F)(F)F)cc2)CC2CCC(C1)N2C(c1ccccc1Cl)c1ccccc1Cl` (configuration not stated), the Ki in data set [2] came out at 285 nM. Besides, the Ratio in data set [3] is 0.1.

With `O=C(NC1(c2ccccc2)CC2CCC(C1)N2C(c1ccccc1Cl)c1ccccc1Cl)C1CC1` (configuration not stated), the Activity in data set [5] worked out at 25%. For the same compound, the EC50 in data set [6] is 35 nM. The Ki in data set [1] turned out to be 996 nM; in data set [2], 11 nM.

`OC1CC2CCC(C1)N2C(c1ccccc1Cl)c1ccccc1Cl` (stereo in doubt; 12a) yielded a Ki in data set [2] of 1090 nM.

With `COc1ccc(C2(C(N)=O)CC3CCC(C2)N3C(c2ccccc2Cl)c2ccccc2Cl)cc1` (configuration not stated), the Ki was determined as 59 nM in data set [1] and 22 nM in data set [2]. For the same compound, the Ratio in data set [3] amounted to 0.06.

As for `OC1(c2cncs2)CC2CCC(C1)N2C(c1ccccc1Cl)c1ccccc1Cl` (stereo in doubt; 11b), the values for the Ki in data set [1] and in data set [2] were 1490 nM and 19 nM, respectively.

Turning to `C[C@H]1CN(C(c2ccccc2)c2ccccc2)CC[C@@]1(O)c1ccccc1`, the Ki in data set [2] was 1570 nM.

Take `CC(O)CNC(=O)C1(c2ccccc2)CC2CCC(C1)N2C(c1ccccc1Cl)c1ccccc1Cl` (configuration not stated): the inhibitory constant (Ki) was found to be 57 nM in data set [1] and 11 nM in data set [2]. For the same compound, the Ratio in data set [3] is on record as 2.38.

Regarding `Cc1ccc(C(c2ccccc2Cl)N2C3CCC2CC(O)(C2CCCN2Cc2ccccc2)C3)c(Cl)c1` (configuration not stated), the results for the Ki in data set [1] and in data set [2] were 1550 nM and 14 nM, respectively.

As for `COC1(c2ccccc2)CC2CCC(C1)N2C(c1ccccc1Cl)c1ccccc1Cl` (configuration not stated), the EC50 in data set [7] amounted to 545 nM; in data set [6], 50 nM. Also, the Ki in data set [1] worked out at 636 nM; in data set [2], 8 nM.

For the compound `NC(=O)C1(c2ccc(Br)cc2)CC2CCC(C1)N2C(c1ccccc1Cl)c1ccccc1Cl` (configuration not stated), the affinity in data set [2] corresponds to a Ki of 40 nM. Further, the Ratio in data set [3] was 0.05.

Regarding `Cc1ccc(C(c2ccccc2Cl)N2C3CCC2CC(O)(C2CCNC2=O)C3)c(Cl)c1` (configuration not stated), in data set [5], the Activity came to 60%. Besides, the EC50 in data set [6] came to 48 nM. Further, the Ki in data set [1] was found to be 781 nM; in data set [2], 3.6 nM.

`COC(=O)NC1(c2ccccc2)CC2CCC(C1)N2C(c1ccccc1Cl)c1ccccc1Cl` (configuration not stated): the EC50 was found to be 782 nM in data set [7] and 54 nM in data set [6]. Also, the results for the Ki in data set [1] and in data set [2] were 576 nM and 6 nM, respectively.

Regarding `OC1(c2cccnn2)CC2CCC(C1)N2C(c1ccccc1Cl)c1ccccc1Cl` (stereo in doubt; 11c), the values for the Ki in data set [1] and in data set [2] were 470 nM and 10 nM, respectively.

On to `OC1(c2cccnc2)CC2CCC(C1)N2C(c1ccccc1Cl)c1ccccc1Cl` (configuration not stated), for which the Ki in data set [1] turned out to be 42 nM; in data set [2] it was 3 nM.

`NC1(c2ccccc2)CC2CCC(C1)N2C(c1ccccc1Cl)c1ccccc1Cl` (configuration not stated): the EC50 in data set [7] stood at 4520 nM; in data set [6] it was 76 nM. Further, the figures for the Ki in data set [1] and in data set [2] were 458 nM and 4 nM, respectively.

With `Cc1ccc(C(c2ccccc2Cl)N2C3CCC2CC(O)(CCCO)C3)c(Cl)c1` (configuration not stated), the results for the Ki in data set [1] and in data set [2] were 306 nM and 7.4 nM, respectively.

In the case of `CNC(=O)NC1(c2ccccc2)CC2CCC(C1)N2C(c1ccccc1Cl)c1ccccc1Cl` (configuration not stated), the Ki in data set [1] was found to be 27 nM; in data set [2], 2 nM.

`O=C(O)C1(c2ccccc2)CC2CCC(C1)N2C(c1ccccc1Cl)c1ccccc1Cl` (configuration not stated): the results for the Ki in data set [1] and in data set [2] were 123 nM and 3 nM, respectively.

Consider `Cc1ccc(C(c2ccccc2Cl)N2C3CCC2CC(O)(c2cccc(F)c2)C3)c(Cl)c1` (configuration not stated), for which the results for the EC50 in data set [7] and in data set [6] were 894 nM and 16 nM, respectively. Further, the values for the inhibition constant Ki in data set [1] and in data set [2] were 57 nM and 2.7 nM, respectively.

On to `OC1(c2ccccc2)CC2CCC(C1)N2C(c1ccccc1)c1ccccc1` (configuration not stated), for which the outcome in data set [8] was inactive. This compound yielded a Ki in data set [1] of 94 nM.

In the case of `FCC1(c2ccccc2)CC2CCC(C1)N2C(c1ccccc1Cl)c1ccccc1Cl` (configuration not stated), the Ki in data set [2] turned out to be 3150 nM.

As for `Cc1ccnc(C2(O)CC3CCC(C2)N3C(c2ccccc2Cl)c2ccc(C)cc2Cl)c1` (configuration not stated), the Ki in data set [1] is 708 nM; in data set [2], 7.3 nM.

With `Cc1ccc(C(c2ccccc2Cl)N2C3CCC2CC(O)(C2CCCC2)C3)c(Cl)c1` (configuration not stated), the EC50 amounted to 709 nM in data set [7] and 16 nM in data set [6]. The Ki in data set [1] amounted to 104 nM; in data set [2], 1.9 nM.

In turn, `OC1CC2CCC(C1)N2C(c1ccccc1Cl)c1ccccc1Cl` (stereo in doubt; 11a) displayed a Ki in data set [2] of 198 nM. That is a sub-micromolar value.

Turning to `OCC1(c2ccccc2)CC2CCC(C1)N2C(c1ccccc1Cl)c1ccccc1Cl` (configuration not stated), the EC50 in data set [7] amounted to 2140 nM; in data set [6] it was 136 nM. Moreover, the Ki in data set [1] came out at 627 nM; in data set [2], 6 nM.

Consider `C[C@@H]1CN(C(c2ccccc2)c2ccccc2)CC[C@@]1(O)c1ccccc1`, for which the Ki is 738 nM in data set [1] and 142 nM in data set [2]. For the same compound, in data set [4], the Activity was 70%.

For `OC1(c2cncs2)CC2CCC(C1)N2C(c1ccccc1Cl)c1ccccc1Cl` (stereo in doubt; 12b), affinity in data set [2] was put at a Ki of 3000 nM.

`NC(=O)C1(c2ccc(Cl)cc2)CC2CCC(C1)N2C(c1ccccc1Cl)c1ccccc1Cl` (configuration not stated): the figures for the Ki in data set [1] and in data set [2] were 55 nM and 31 nM, respectively. Also, in data set [3], the Ratio is 0.05.

As for `COCCNC(=O)C1(c2ccccc2)CC2CCC(C1)N2C(c1ccccc1Cl)c1ccccc1Cl` (configuration not stated), the Ki in data set [1] was determined as 60 nM; in data set [2] it was 8.2 nM. In data set [3], the Ratio turned out to be 2.35.

For `Cc1ccc(C(c2ccccc2Cl)N2C3CCC2CC(O)(c2ccncn2)C3)c(Cl)c1` (configuration not stated), the figures for the EC50 in data set [7] and in data set [6] were 1690 nM and 50 nM, respectively. In addition, the values for the Ki in data set [1] and in data set [2] were 535 nM and 5.2 nM, respectively.

For the compound `N#CC1(c2ccccc2)CC2CCC(C1)N2C(c1ccccc1Cl)c1ccccc1Cl` (configuration not stated), affinity in data set [2] was put at a Ki of 100 nM. This counts as sub-micromolar.

`NC(=O)c1ccc(C2(C(N)=O)CC3CCC(C2)N3C(c2ccccc2Cl)c2ccccc2Cl)cc1` (configuration not stated) gave a Ki in data set [2] of 678 nM. Besides, the Ratio in data set [3] is given as 0.05.

On to `Cc1ccc(C(c2ccccc2Cl)N2C3CCC2CC(O)(C2=NCCCN2)C3)c(Cl)c1` (configuration not stated), for which, in data set [5], the Activity came to 29%. For the same compound, the EC50 in data set [6] came to 62 nM. For the same compound, the values for the Ki in data set [1] and in data set [2] were 622 nM and 3 nM, respectively.

What is called Ki is the dissociation constant of the complex between target and ligand, obtained from inhibition or displacement. Usually EC50 stands for the concentration needed to bring the measured effect to its halfway point.
